Active and inactive are the calls of the source. The rule behind the calls is not given here.
Legend:
[1] = target: T1, Estrogen receptor (Rattus norvegicus) (UniProt P06211+Q62986); assay: Relative binding against estrogen receptor of rat uterine cytosol by [2-4-3H] estradiol.; format: protein assay
Summary of the method: (§1)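 Uterine cytosol (1 uterine equiv/mL) from immature rats primed s.c. with 1 μg E₂ for 3 days, incubated 18 h at 4 °C with [³H]E₂ (5 × 10⁻⁹ M) and test compound (10⁻⁴–10⁻⁹ M) in triplicate. Medium was Tris-HCl/EDTA/azide buffer, pH 7.4, with 7% DMF. Free ligand removed with charcoal-dextran for 20 min before scintillation counting. Results expressed relative to E₂ = 100, mean ± SD of ≥3 determinations.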

Rattus norvegicus [2] = assay: Estrogenicity in rats following 3 x 1 mg s.c. over 72h.; format: functional
Summary of the method: (§2)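 Immature Sprague-Dawley female rats, 21–23 days old, seven to nine per group, injected s.c. on 3 consecutive days with test compound suspended in 0.2 mL propylene glycol–saline (1:1 v/v). Vehicle-only controls. Autopsy 24 h after the final dose, uterine wet weight recorded. Agonist activity computed as (C₀ − V)(100)/(E − V), with E the E₂-alone mean.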

Rattus norvegicus [3] = assay: Inhibition of E2 effects in rats by 1 mg s.c.; format: functional
Summary of the method: (§3)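 Immature female Sprague-Dawley rats (21–23 days), groups of seven to nine, given test compound suspended in 0.2 mL propylene glycol–saline (1:1 v/v) s.c. daily for 3 consecutive days, plus 1 μg E₂ per animal at a separate site. Controls got E₂ plus vehicle. Uterine wet weight taken at autopsy 24 h after the last injection. Inhibition computed as (E − C₁)(100)/(E − V).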

Rattus norvegicus [4] = assay: Anti-uterotrophic effects in rats following 3 x 1 mg s.c. over 72h.; format: functional; summary of the method: as §3
Rattus norvegicus [5] = assay: Uterotrophic effects in rats following 3 x 1 mg s.c. over 72h.; format: functional, Uterus; summary of the method: as §2
Rattus norvegicus [6] = assay: Estrogenicity in rats following 3 x 0.1 mg s.c. over 72h.; format: functional; summary of the method: as §2
Rattus norvegicus [7] = assay: Uterotrophic effects in rats following 3 x 0.1 mg s.c. over 72h.; format: functional, Uterus; summary of the method: as §2
Rattus norvegicus [8] = assay: Anti-uterotrophic effects in rats following 3 x 0.1 mg s.c. over 72h.; format: functional; summary of the method: as §3
Rattus norvegicus [9] = assay: Inhibition of E2 effects in rats by 0.1 mg s.c.; format: functional; summary of the method: as §3
[10] = target: T1, Estrogen receptor (Rattus norvegicus); assay: Relative binding affinity against estrogen receptor of rat uterine cytosol by [2-4-3H] estradiol; No detectable affinity at 100 uM.; summary of the method: as §1

O=C(c1ccc(O)cc1)c1c(-c2ccccc2)oc2ccccc12
RBA [1]: 5.3%
Estrogenic effect (Rattus norvegicus [2]): 10%
Inhibition (Rattus norvegicus [3]): 0%
Uterine weight (Rattus norvegicus [4]): 50.7 mg
Uterine weight (Rattus norvegicus [5]): 16.3 mg

Oc1ccc(-c2oc3cc(O)ccc3c2-c2ccc(O)cc2)cc1
RBA [1]: 7.8%
Estrogenic effect (Rattus norvegicus [2]): 22%
Inhibition (Rattus norvegicus [3]): 30%
Uterine weight (Rattus norvegicus [4]): 39.6 mg
Uterine weight (Rattus norvegicus [5]): 21.2 mg

O=C(c1ccccc1)c1c(-c2ccc(O)cc2)oc2ccccc12
RBA [1]: 0.12%
Estrogenic effect (Rattus norvegicus [2]): 0%
Inhibition (Rattus norvegicus [3]): 0%
Uterine weight (Rattus norvegicus [4]): 47.4 mg
Uterine weight (Rattus norvegicus [5]): 13.7 mg

O=C(c1ccc(O)cc1)c1oc2cc(O)ccc2c1-c1ccc(O)cc1
RBA [1]: 2.7%
Estrogenic effect (Rattus norvegicus [2]): 31%
Inhibition (Rattus norvegicus [3]): 23%
Uterine weight (Rattus norvegicus [4]): 48.3 mg
Uterine weight (Rattus norvegicus [5]): 26.3 mg

O=C(/C(=C\c1ccccc1)c1ccccc1)c1ccc(O)cc1
RBA [1]: 0.06%
Estrogenic effect (Rattus norvegicus [6]): 33%
Uterine weight (Rattus norvegicus [7]): 22.2 mg
Uterine weight (Rattus norvegicus [8]): 70.4 mg
Inhibition (Rattus norvegicus [9]): 0%

O=C(c1ccc(O)cc1)c1c(-c2ccccc2)oc2cc(O)ccc12
RBA [1]: 2.1%
Estrogenic effect (Rattus norvegicus [2]): 25%
Inhibition (Rattus norvegicus [3]): 37%
Uterine weight (Rattus norvegicus [4]): 38 mg
Uterine weight (Rattus norvegicus [5]): 22.4 mg

O=C(c1ccccc1)c1c(-c2ccc(O)cc2)oc2cc(O)ccc12
RBA [1]: 0.72%
Estrogenic effect (Rattus norvegicus [2]): 35%
Inhibition (Rattus norvegicus [3]): 0%
Uterine weight (Rattus norvegicus [4]): 43.2 mg
Uterine weight (Rattus norvegicus [5]): 26.6 mg

C/C(=C(\C(=O)c1ccc(OCCN2CCCC2)cc1)c1ccccc1)c1ccccc1
RBA [1]: 0.24%
Estrogenic effect (Rattus norvegicus [6]): 0%
Uterine weight (Rattus norvegicus [7]): 18 mg
Uterine weight (Rattus norvegicus [8]): 46.6 mg
Inhibition (Rattus norvegicus [9]): 16%

O=C(c1ccc(OCCN2CCCC2)cc1)c1c(-c2ccccc2)oc2ccccc12
RBA [1]: 0.01%
Estrogenic effect (Rattus norvegicus [2]): 0%
Inhibition (Rattus norvegicus [3]): 0%
Uterine weight (Rattus norvegicus [4]): 56.1 mg
Uterine weight (Rattus norvegicus [5]): 16.7 mg

Cl.O=C(c1ccccc1)c1c(-c2ccc(OCCN3CCCC3)cc2)oc2ccccc12
RBA [1]: 0.3%
Estrogenic effect (Rattus norvegicus [2]): 38%
Inhibition (Rattus norvegicus [3]): 58%
Uterine weight (Rattus norvegicus [4]): 29.6 mg
Uterine weight (Rattus norvegicus [5]): 27.7 mg

C/C(=C(/C(=O)c1ccc(O)cc1)c1ccccc1)c1ccccc1
RBA [1]: 3.6%
Estrogenic effect (Rattus norvegicus [6]): 83%
Uterine weight (Rattus norvegicus [7]): 46.4 mg
Uterine weight (Rattus norvegicus [8]): 44.7 mg
Inhibition (Rattus norvegicus [9]): 21%

Oc1ccc(-c2c(-c3ccccc3)oc3cc(O)ccc23)cc1
RBA [1]: 1.6%
Estrogenic effect (Rattus norvegicus [2]): 0%
Inhibition (Rattus norvegicus [3]): 0%
Uterine weight (Rattus norvegicus [4]): 46.5 mg
Uterine weight (Rattus norvegicus [5]): 14.6 mg

COc1ccc2c(-c3ccc(OCCN4CCCC4)cc3)c(-c3ccccc3)oc2c1
RBA [1]: 0.01%
Estrogenic effect (Rattus norvegicus [2]): 57%
Inhibition (Rattus norvegicus [3]): 0%
Uterine weight (Rattus norvegicus [4]): 61.4 mg
Uterine weight (Rattus norvegicus [5]): 35.4 mg

c1ccc(-c2occ(-c3ccc(OCCN4CCCC4)cc3)c2-c2ccccc2)cc1
RBA [10]: inactive
Estrogenic effect (Rattus norvegicus [6]): 61%
Uterine weight (Rattus norvegicus [7]): 35.6 mg
Uterine weight (Rattus norvegicus [8]): 52.1 mg
Inhibition (Rattus norvegicus [9]): 0%

Oc1ccc(-c2c(-c3ccccc3)coc2-c2ccccc2)cc1
RBA [1]: 4.5%
Estrogenic effect (Rattus norvegicus [6]): 0%
Uterine weight (Rattus norvegicus [7]): 16.7 mg
Uterine weight (Rattus norvegicus [8]): 42.8 mg
Inhibition (Rattus norvegicus [9]): 0%

Oc1ccc(-c2coc(-c3ccccc3)c2-c2ccccc2)cc1
RBA [1]: 3%
Estrogenic effect (Rattus norvegicus [6]): 100%
Uterine weight (Rattus norvegicus [7]): 48.9 mg
Uterine weight (Rattus norvegicus [8]): 57.6 mg
Inhibition (Rattus norvegicus [9]): 0%

O=C(/C(=C/c1ccccc1)c1ccccc1)c1ccc(O)cc1
RBA [1]: 1.8%
Estrogenic effect (Rattus norvegicus [6]): 68%
Uterine weight (Rattus norvegicus [7]): 49.4 mg
Uterine weight (Rattus norvegicus [8]): 78.1 mg
Inhibition (Rattus norvegicus [9]): 0%

O=C(c1ccc(O)cc1)c1c(-c2ccc(O)cc2)oc2ccccc12
RBA [1]: 1.7%
Estrogenic effect (Rattus norvegicus [2]): 0%
Inhibition (Rattus norvegicus [3]): 0%
Uterine weight (Rattus norvegicus [4]): 59.3 mg
Uterine weight (Rattus norvegicus [5]): 13.1 mg

C/C(=C(/C(=O)c1ccc(OCCN2CCCC2)cc1)c1ccccc1)c1ccccc1
RBA [1]: 0.008%
Estrogenic effect (Rattus norvegicus [6]): 38%
Uterine weight (Rattus norvegicus [7]): 30.6 mg
Uterine weight (Rattus norvegicus [8]): 43.1 mg
Inhibition (Rattus norvegicus [9]): 26%

c1ccc(-c2coc(-c3ccccc3)c2-c2ccc(OCCN3CCCC3)cc2)cc1
RBA [1]: 0.84%
Estrogenic effect (Rattus norvegicus [6]): 31%
Uterine weight (Rattus norvegicus [7]): 26.4 mg
Uterine weight (Rattus norvegicus [8]): 53.9 mg
Inhibition (Rattus norvegicus [9]): 0%

C/C(=C(\C(=O)c1ccc(O)cc1)c1ccccc1)c1ccccc1
RBA [1]: 0.54%
Estrogenic effect (Rattus norvegicus [6]): 0%
Uterine weight (Rattus norvegicus [7]): 19.8 mg
Uterine weight (Rattus norvegicus [8]): 47.3 mg
Inhibition (Rattus norvegicus [9]): 14%

COc1ccc2c(-c3ccc(O)cc3)c(-c3ccccc3)oc2c1
RBA [1]: 0.01%

COc1ccc(-c2c(-c3ccccc3)oc3cc(O)ccc23)cc1
RBA [1]: 0.01%

Reference: ChEMBL document CHEMBL1124544, “Structure-activity relationship of antiestrogens: a study using triarylbutenone, benzofuran, and triarylfuran analogues as models for triarylethylenes and triarylpropenones” (1989)
